Reference: publication PMC2677757 (Drug metabolism and disposition: the biological fate of …, 2009)
Converted amounts (≈) assume the structure as drawn. Marks after values point to notes of the source that are not given here.

Tests used:
[1] = biological target: T1, rSULT1A1 (Rattus norvegicus, UniProt P17988); assay: Reversibility of the effect of GSSG on rSULT1A1 by reduction with DTT; format: biochemical; conditions: 25°C 1 hr pretreatment; 2-naphthol 250 μM, 4′-OH PCB 6 100 μM; mean and SD, n=3
T1 sequence (P17988 whole entry): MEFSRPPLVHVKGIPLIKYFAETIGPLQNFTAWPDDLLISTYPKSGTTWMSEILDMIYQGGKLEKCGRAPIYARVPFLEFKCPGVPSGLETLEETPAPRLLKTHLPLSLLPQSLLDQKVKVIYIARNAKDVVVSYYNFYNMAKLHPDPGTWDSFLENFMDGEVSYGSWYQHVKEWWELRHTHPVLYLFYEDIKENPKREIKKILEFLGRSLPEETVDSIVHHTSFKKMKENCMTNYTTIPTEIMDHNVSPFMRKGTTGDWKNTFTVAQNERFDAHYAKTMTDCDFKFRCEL

[2] = biological target: T2, rSULT2A3 (Rattus norvegicus, UniProt P22789); assay: Inhibition of rSULT2A3-catalyzed sulfation of DHEA; format: biochemical; conditions: for Inhibition of rSULT2A3 reached: DHEA as substrate, within solubility limits
T2 sequence (P22789 1-284): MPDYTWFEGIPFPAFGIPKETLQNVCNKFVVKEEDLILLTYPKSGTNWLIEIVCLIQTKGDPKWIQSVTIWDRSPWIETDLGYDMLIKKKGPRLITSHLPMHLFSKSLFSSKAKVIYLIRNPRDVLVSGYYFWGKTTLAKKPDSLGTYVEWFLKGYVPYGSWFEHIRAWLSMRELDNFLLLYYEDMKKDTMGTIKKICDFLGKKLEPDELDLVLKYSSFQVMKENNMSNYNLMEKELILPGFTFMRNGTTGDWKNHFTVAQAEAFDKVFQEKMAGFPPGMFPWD

[3] = Solubility of OHPCBs in the SULT assay buffer by light scattering at 400 nm; format: physicochemical
[4] = biological target: T1, rSULT1A1; assay: Sulfation of OHPCBs by rSULT1A1 pretreated with GSH or GSSG; format: biochemical; conditions: for Sulfation at varying OHPCB concentrations, rSULT1A1 pretreated with 1 mM GSSG: Fig. 3B; for Substrate inhibition in both reduced and oxidized rSULT1A1-catalyzed reactions: 1 mM GSH or 1 mM GSSG pretreatment; for Sulfation by GSSG-pretreated rSULT1A1 compared with GSH-pretreated enzyme: 1 mM GSSG vs 1 mM GSH, Fig. 3A
Method in brief: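 DTT was stripped from purified enzyme by gel filtration at 4°C, leaving less than 0.06 mM. Enzyme was held 1 h at 25°C under argon with 1 mM GSH or GSSG, and GSH was checked by DTNB. Assays used 0.75 μg enzyme, 0.25 M phosphate pH 7.0, 200 μM PAPS and no 2-mercaptoethanol, 6 min at 37°C. Test compound was 100 μM or varied. PAP formation was corrected by a no-compound blank, in duplicate or triplicate.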

[5] = system: hSULT2A1; conditions: ref Liu et al., 2006; cited from earlier work
[6] = biological target: T1, rSULT1A1; assay: Inhibition of rSULT1A1-catalyzed sulfation of 2-naphthol; format: biochemical
[7] = biological target: T1, rSULT1A1; assay: Assay of OHPCBs as potential substrates of rSULT1A1; format: biochemical; conditions: presence of reducing agents; within limits of solubility
Method in brief: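 Recombinant rat SULT1A1 was expressed in E. coli at 29°C without IPTG and purified by PAP-agarose affinity with a PAP gradient in DTT-containing buffer. […] Substrate-dependent PAP formation was the read-out.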

[8] = 37 °C, pH 7, aqueous buffer, kinetic from dmso stock
[9] = 37°C, 0.25 M potassium phosphate pH 7.0, […] (v/v) acetone, 7.5 mM 2-mercaptoethanol, light scattering

Q: For `Oc1ccc2ccccc2c1` [2-Naphthol], which “Rate of sulfation, rSULT1A1 pretreated with 1 mM GSSG” value [1] is on record?
A: The value was 50.2±2.1 ^c nmoles of product/mg/min.

Q: And the “Rate of sulfation, rSULT1A1 pretreated with 5 mM DTT” value [1]?
A: Its value is 38.3±4.7 nmoles of product/mg/min.

Q: What does the source list for `Oc1ccc(-c2ccc(Cl)cc2)c(Cl)c1` [4-OH PCB 8, 2,4′-Dichloro-biphenyl-4-ol]?
A: IC50 [2]: ~400 µM; Solubility [3, 8]: ≥ 500 µM

Q: What does the source list for `Oc1c(Cl)cc(-c2ccccc2)cc1Cl` [4-OH PCB 14]?
A: Sulfation at varying OHPCB concentrations, rSULT1A1 pretreated with 1 mM GSSG [4]: concentration-dependent sulfation; Solubility [3, 9]: ≥1000 µM

Q: For `Oc1c(Cl)cc(-c2ccccc2Cl)cc1Cl` [4-OH PCB 34], which “Substrate activity for hSULT2A1” value [5] is on record?
A: The value was “good substrates”.

Q: And the Solubility [3, 9]?
A: Its Solubility is 300 µM (≈ 82.1 µg/mL).

Q: With `Oc1ccc(-c2ccc(Cl)cc2)cc1` [4′-OH PCB 3] as the molecule, how does the Solubility [3, 9] read?
A: The Solubility was 300 µM (≈ 61.4 µg/mL).

Q: Which “Rate of sulfation, rSULT1A1 pretreated with 1 mM GSSG” value [1] does the source give for `Oc1ccc(-c2ccccc2Cl)cc1Cl` [4′-OH PCB 6, 3,2′-Dichloro-biphenyl-4-ol] here?
A: The value was 37.3±4.0 nmoles of product/mg/min.

Q: And the “Sulfation at varying OHPCB concentrations, rSULT1A1 pretreated with 1 mM GSSG” value [4]?
A: Its value is “concentration-dependent sulfation”.

Q: What about the IC50 [6] of the same molecule?
A: The IC50 was 22.7 µM.

Q: And the “Inhibition of rSULT2A3 reached” value [2]?
A: The value was “less than 50%”.

Q: And the Solubility [3, 8]?
A: The Solubility was 250 µM (≈ 59.8 µg/mL).

Q: With `Oc1ccc(-c2cc(Cl)ccc2Cl)cc1` [4′-OH PCB 9] as the molecule, how does the “Inhibition of hSULT2A1” value [5] read?
A: Its value is “potent inhibitor”.

Q: What about the “Substrate inhibition in both reduced and oxidized rSULT1A1-catalyzed reactions” value [4] of the same molecule?
A: Its value is “presence of substrate inhibition”.

Q: And the “Sulfation by GSSG-pretreated rSULT1A1 compared with GSH-pretreated enzyme” value [4]?
A: Its value is “only slightly increased”.

Q: What about the “Inhibition of rSULT2A3 reached” value [2] of the same molecule?
A: Its value is “full inhibition”.

Q: What about the Solubility [3, 9] of the same molecule?
A: Its Solubility is 500 µM (≈ 120 µg/mL).

Q: With `Oc1ccc(-c2ccc(Cl)c(Cl)c2)cc1` [4′-OH PCB 12] as the molecule, how does the Solubility [3, 9] read?
A: Its Solubility is at least 500 µM.

Q: Which Solubility [3, 9] does the source give for `Oc1ccc(-c2ccc(Cl)cc2Cl)cc1Cl` [4′-OH PCB 25] here?
A: The Solubility was 100 µM (≈ 27.4 µg/mL).

Q: With `Oc1ccc(-c2ccc(Cl)c(Cl)c2)c(Cl)c1` [4′-OH PCB 33, 2,3′,4′-Trichloro-biphenyl-4-ol] as the molecule, how does the “Sulfation at varying OHPCB concentrations, rSULT1A1 pretreated with 1 mM GSSG” value [4] read?
A: Its value is “concentration-dependent sulfation”.

Q: And the IC50 [6]?
A: The IC50 was 26.2 µM.

Q: What about the “Inhibition of rSULT2A3 reached” value [2] of the same molecule?
A: The value was “less than 50%”.

Q: What about the Solubility [3, 8] of the same molecule?
A: The Solubility was 50 µM (≈ 13.7 µg/mL).

Q: With `Oc1ccc(-c2ccc(Cl)c(Cl)c2)cc1Cl` [4′-OH PCB 35] as the molecule, how does the “Substrate inhibition with rSULT1A1” value [7] read?
A: Its value is “did not show substrate inhibition”.

Q: And the Solubility [3, 9]?
A: The Solubility was 50 µM (≈ 13.7 µg/mL).

Q: What does the source list for `Oc1ccc(-c2cc(Cl)cc(Cl)c2)cc1Cl` [4′-OH PCB 36]?
A: Inhibition of rSULT1A1 reached ([6]; 2-naphthol as substrate, up to full inhibition or limit of solubility): about 65%; Solubility [3, 9]: 50 µM (≈ 13.7 µg/mL)

Q: With `Oc1c(Cl)cc(-c2ccc(Cl)cc2Cl)cc1Cl` [4′-OH PCB 68] as the molecule, how does the “Substrate activity for hSULT2A1” value [5] read?
A: The value was “good substrates”.

Q: What about the Solubility [3, 9] of the same molecule?
A: The Solubility was 50 µM (≈ 15.4 µg/mL).

Q: For `Oc1ccc(Cl)cc1-c1ccc(Cl)c(Cl)c1` [6′-OH PCB 35], which “Substrate inhibition with rSULT1A1” value [7] is on record?
A: The value was “did not show substrate inhibition”.

Q: And the “Substrate inhibition in both reduced and oxidized rSULT1A1-catalyzed reactions” value [4]?
A: Its value is “absence of substrate inhibition”.

Q: And the “Sulfation by GSSG-pretreated rSULT1A1 compared with GSH-pretreated enzyme” value [4]?
A: The value was “only slightly increased”.

Q: And the Solubility [3, 9]?
A: The Solubility was 100 µM (≈ 27.4 µg/mL).
